Legend:
[1] = biological target: Estrogen receptor (Homo sapiens, UniProt Q92731+P03372); settings: mcf7
[2] = tested on: Rattus norvegicus; test: Percent decrease in serum cholesterol relative to OVX control at 1 mg/kg in rat; format: functional
Procedure, shortened: (§1)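 OVX Sprague–Dawley rats (75 days old), 5–6 per group, dosed once daily by oral gavage for 4 consecutive days, starting 14 days after ovariectomy. Vehicle was 20% β-hydroxycyclodextrin at 1 mL/kg, or 1.5% carboxymethylcellulose in some cases. Rats were fasted after the last dose and bled by cardiac puncture next morning.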

[3] = tested on: Rattus norvegicus; test: Percent decrease in serum cholesterol relative to OVX control at 10 mg/kg in rat was determined (in vivo); format: functional
Procedure, shortened: as §1

[4] = tested on: Rattus norvegicus; test: Percent decrease in serum cholesterol relative to OVX control at 0.1 mg/kg in rat was determined (in vivo); format: functional
Procedure, shortened: as §1

[5] = tested on: Rattus norvegicus; test: Minimum effective dose at which significant increase in uterine eosinophil peroxidase (EPO) activity in rat was determined (in vivo); format: functional; settings: read-out: MED
[6] = tested on: Rattus norvegicus; test: Minimum effective dose at which significant increase in uterine weight/body weight in rat was determined (in vivo); expressed as % increase relative to ovariectomized (OVX) controls; format: functional
Procedure, shortened: (§2)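 In 75-day OVX Sprague–Dawley rats dosed orally for 4 days, beginning 2 weeks post-ovariectomy with 5–6 rats per group, whole uteri were weighed the morning after fasting. MED is the lowest dose giving a significant (p≤0.05) rise in uterine weight/body weight, expressed as % increase over OVX controls ±SE.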

[7] = tested on: Rattus norvegicus; test: Dose required to reduce serum cholesterol by 50% relative to OVX controls was determined (in vivo); format: functional
Procedure, shortened: as §1

[8] = tested on: Rattus norvegicus; test: Minimum effective dose at which significant increase in uterine weight/body weight in rat was determined (in vivo); format: functional; settings: read-out: MED
Procedure, shortened: as §2

SMILES	IC50 [1] [nM]	Decrease [2] [%]	Decrease [3] [%]	Decrease [4] [%]	minimal effective dose [5] [mg/kg]	Increase [6] [%]	ED50 [7] [mg/kg]	minimal effective dose [8] [mg/kg]
O=C(c1ccc(OCCN2CCCCC2)cc1)c1c(-c2ccc(O)cc2)sc2cc(O)c3ccccc3c12	500							
NC(=O)c1ccc(-c2sc3cc(O)ccc3c2C(=O)c2ccc(OCCN3CCCCC3)cc2)cc1		-21.3	10	-3.2	> 10			> 10
C#Cc1ccc2c(C(=O)c3ccc(OCCN4CCCCC4)cc3)c(-c3ccc(O)cc3)sc2c1		58.7	65.8	39.4	> 10	27.8	0.5	1
O=C(O)c1ccc(-c2sc3cc(O)ccc3c2C(=O)c2ccc(OCCN3CCCCC3)cc2)cc1		-8.8	24.6	3.1	> 10			> 10
Cc1cc2c(C(=O)c3ccc(OCCN4CCCCC4)cc3)c(-c3ccc(O)cc3)sc2c(C)c1O	500							
COc1ccc(-c2sc3c(OC)c(OC)c(OC)cc3c2C(=O)c2ccc(OCCN3CCCCC3)cc2)cc1.Cl	350							
Cc1cc2c(C(=O)c3ccc(OCCN4CCCCC4)cc3)c(-c3ccc(O)cc3)sc2cc1O		42.2	43.7	-4.3	> 10		5.4	> 10
CC/C(=C(\c1ccccc1)c1ccc(OCCN(C)C)cc1)c1ccccc1 [TAMOXIFEN]		71.1	67	39.2	0.1	62.4	0.2	0.1
C#Cc1ccc(-c2sc3cc(O)ccc3c2C(=O)c2ccc(OCCN3CCCCC3)cc2)cc1		32.7	35.8	9.1	> 10		> 10	> 10
COc1ccc2c(C(=O)c3ccc(OCCN4CCCCC4)cc3)c(-c3ccc4c(c3)OCO4)sc2c1	500							
Cc1c(O)cc(C)c2c(C(=O)c3ccc(OCCN4CCCCC4)cc3)c(-c3ccc(O)cc3)sc12	100							
COc1ccc(-c2sc3ccccc3c2C(=O)c2ccc(OCCN3CCCCC3)cc2)cc1.O=C(O)CC(O)(CC(=O)O)C(=O)O	100							
O=C(c1ccc(OCCN2CCCCC2)cc1)c1c(-c2ccc3ccccc3c2)sc2cc(O)ccc12	80				0.1		0.2	0.1

Now from value to molecule, other results behind:

IC50 [1] [nM]	SMILES	Decrease [2] [%]	Decrease [3] [%]	Decrease [4] [%]	minimal effective dose [5] [mg/kg]	Increase [6] [%]	ED50 [7] [mg/kg]	minimal effective dose [8] [mg/kg]
350	O=C(c1ccc(OCCN2CCCCC2)cc1)c1c(-c2ccc(O)cc2)sc2cc(O)cc(O)c12							
2.3	Cl.O=C(c1ccc(OCCN2CCCCC2)cc1)c1c(-c2ccc(F)cc2)sc2cc(O)ccc12	46	71.9	20.6	> 10	50.2	1.4	1
1000	Cl.O=C(c1ccc(OCCN2CCCCC2)cc1)c1c(-c2ccc(O)cc2)sc2cc(Cl)ccc12	-6.8	37.6	-5.1	> 10	49.6	> 10	10
190	O=C(c1ccc(OCCN2CCCCC2)cc1)c1c(-c2ccc(O)cc2)sc2cccc(O)c12	18	31.8	29.6	> 10		> 10	> 10
300	O=C(c1ccc(OCCN2CCCCC2)cc1)c1c(-c2ccc(O)cc2)sc2c(O)cccc12	-11.7	-3.4	-6.1	> 10	43.5		10
600	COc1ccc2c(C(=O)c3ccc(OCCN4CCCCC4)cc3)c(-c3ccc(CO)cc3)sc2c1							
1	Cl.O=C(c1ccc(OCCN2CCCCC2)cc1)c1c(-c2ccc(Cl)cc2)sc2cc(O)ccc12	69.9	65	32.3	> 10	56.5	0.3	0.1
2	COc1cc(O)ccc1-c1sc2cc(O)ccc2c1C(=O)c1ccc(OCCN2CCCCC2)cc1	79			1		< 0.1	0.1
100	O=C(c1ccc(OCCN2CCCCC2)cc1)c1c(-c2ccc(O)cc2)sc2ccc(O)cc12	3.7	22.6	10.4	> 10			> 10
> 1000	COc1ccc2c(C(=O)c3ccc(OCCN4CCCCC4)cc3)c(-c3ccccc3)sc2c1							
1	Cc1cc(-c2sc3cc(O)ccc3c2C(=O)c2ccc(OCCN3CCCCC3)cc2)ccc1O	73.9		28.4	> 10		1	> 10
2	Cc1cc(O)ccc1-c1sc2cc(O)ccc2c1C(=O)c1ccc(OCCN2CCCCC2)cc1				> 10		0.4	0.1
3	O=C(c1ccc(OCCN2CCCCC2)cc1)c1c(-c2ccc(O)cc2)sc2cc(O)c(F)cc12	4.1	31.6	4.6	> 10		> 10	> 10
400	O=C(c1ccc(OCCN2CCCCC2)cc1)c1c(-c2ccc(O)cc2)sc2cc(O)c(O)cc12							
10	O=C(c1ccc(OCCN2CCCCC2)cc1)c1c(-c2ccccc2O)sc2cc(O)ccc12			7.8	> 10		> 10	> 10
0.7	Cc1ccccc1-c1sc2cc(O)ccc2c1C(=O)c1ccc(OCCN2CCCCC2)cc1				> 10		> 10	10
2.3	O=C(c1ccc(OCCN2CCCCC2)cc1)c1c(-c2ccc(O)c(Cl)c2)sc2cc(O)ccc12	52.7			> 10	30.3	1.2	10
500	O=C(c1ccc(OCCN2CCCCC2)cc1)c1c(-c2ccc([N+](=O)[O-])cc2)sc2cc(O)ccc12							
2.5	O=C(c1ccc(OCCN2CCCCC2)cc1)c1c(-c2cccc(F)c2)sc2cc(O)ccc12	62			> 10		1	0.1
1000	COc1ccc(-c2sc3cc(O)ccc3c2C(=O)c2ccc(OCCN3CCCCC3)cc2)cc1	75.6	72.6	65.2	> 10		< 0.1	> 10
